From ChEMBL document CHEMBL1122508, “Conjugates of catecholamines. 1. N-alkyl-functionalized carboxylic acid congeners and amides related to isoproterenol” (1983)

Test system: S49
Assay: In vitro biological activity against accumulation of cAMP in S49 cells as relative activity expressed as ratio of KA for isoproterenol to KA for the compound
Assay type: functional, Mus musculus
Procedure, shortened: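 Wild-type S-49 mouse lymphoma cells resuspended at 2–2.5 × 10^6/mL in DME (13.3 g/L), 20 mM Hepes pH 7.4, 0.1% BSA. Preincubated 10 min at 37 °C without drug, then 6 min with compound; stopped on ice, pellets boiled, cAMP measured by competitive binding. K_A taken from cAMP vs log concentration; ratio uses isoproterenol K_A run at the same time. Each K_A averages ≥3 determinations, each in triplicate.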

Row | SMILES | Relative activity
1 | CC(CCCCC(=O)Nc1ccccc1C(F)(F)F)NCC(O)c1ccc(O)c(O)c1.Cl (stereo unspecified) | 0.00025
2 | CC(CCCCCC(=O)O)NCC(O)c1ccc(O)c(O)c1 (stereo unspecified) | 0.00083
3 | Cc1ccc(NC(=O)CCC(C)NCC(O)c2ccc(O)c(O)c2)cc1.Cl (stereo unspecified) | 0.71
4 | CC(CCCCC(=O)Nc1ccc(C(F)(F)F)cc1)NCC(O)c1ccc(O)c(O)c1.Cl (stereo unspecified) | 11000
5 | Cc1ccc(NC(=O)CCCCC(C)NCC(O)c2ccc(O)c(O)c2)cc1.Cl (stereo unspecified) | 54
6 | CCCCNC(=O)CCCCC(C)NCC(O)c1ccc(O)c(O)c1.Cl (stereo unspecified) | 0.25
7 | CC(CCC(=O)O)NCC(O)c1ccc(O)c(O)c1 (stereo unspecified) | 0.00016
8 | CC(CCCCC(=O)O)NCC(O)c1ccc(O)c(O)c1 (stereo unspecified) | 0.00097
9 | CC(CCCC(=O)O)NCC(O)c1ccc(O)c(O)c1 (stereo unspecified) | 0.00068
10 | COc1ccc(NC(=O)CCCCC(C)NCC(O)c2ccc(O)c(O)c2)cc1.Cl (stereo unspecified) | 3.1
11 | Cc1ccc(N(C)C(=O)CCCCC(C)NCC(O)c2ccc(O)c(O)c2)cc1.Cl (stereo unspecified) | 73
12 | CCCCc1ccc(NC(=O)CCCCC(C)NCC(O)c2ccc(O)c(O)c2)cc1.Cl (stereo unspecified) | 3200
13 | Cc1ccc(NC(=O)CCCC(C)NCC(O)c2ccc(O)c(O)c2)cc1.Cl (stereo unspecified) | 0.36
14 | CC(CCCCC(=O)NC1CCCCC1)NCC(O)c1ccc(O)c(O)c1.Cl (stereo unspecified) | 0.17
15 | CC(CCCCC(=O)Nc1cccc(C(F)(F)F)c1)NCC(O)c1ccc(O)c(O)c1.Cl (stereo unspecified) | 0.98
16 | Cc1ccc(NC(=O)CCCCCC(C)NCC(O)c2ccc(O)c(O)c2)cc1.Cl (stereo unspecified) | 0.11
